Laboratory results as given in ChEMBL document CHEMBL4052817 (J Med Chem, 2017).
Active and inactive are the calls of the source. No cut-off for these calls is given here.

Columns and labels:
[1] = Drug excretion in rat bile assessed as (R)-3-(5-fluoro-1H-indol-3-yl)pyrrolidine-2,5-dione; assay type: ADME; settings: in vivo
Summary of the method: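 Racemate dosed to rats (urine and bile collected) and to dogs (urine collected). The percentage of the dose excreted as unchanged (R)-enantiomer was measured.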

Mus musculus [2] = assay: Half life in CD-1 mouse assessed as (R)-3-(5-fluoro-1H-indol-3-yl)pyrrolidine-2,5-dione at 3 mg/kg, po; assay type: ADME, organism-based; settings: in vivo
Rattus norvegicus [3] = assay: AUC (infinity) in Wistar-Han rat assessed as (R)-3-(5-fluoro-1H-indol-3-yl)pyrrolidine-2,5-dione at 1 mg/kg, iv by LC-MS/MS method; assay type: ADME, organism-based; parameters: dose 1 mg/kg, time infinity, route intravenous; settings: in vivo
Summary of the method: (§1)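 Racemate given as a single 1 mg/kg IV dose to male CD-1 mice, Wistar-Han rats or beagle dogs (n=3 per species). Plasma levels of the (R)-enantiomer measured by chiral LC-MS/MS. Mean AUCinf, CLp, Vss and t1/2 reported.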

Cytochrome P450 2D6 [4] = biological target: T1, Cytochrome P450 2D6 (Homo sapiens, UniProt P10635); assay: Time-dependent inhibition of CYP2D6 (unknown origin); assay type: ADME
T1 sequence (P10635 whole entry): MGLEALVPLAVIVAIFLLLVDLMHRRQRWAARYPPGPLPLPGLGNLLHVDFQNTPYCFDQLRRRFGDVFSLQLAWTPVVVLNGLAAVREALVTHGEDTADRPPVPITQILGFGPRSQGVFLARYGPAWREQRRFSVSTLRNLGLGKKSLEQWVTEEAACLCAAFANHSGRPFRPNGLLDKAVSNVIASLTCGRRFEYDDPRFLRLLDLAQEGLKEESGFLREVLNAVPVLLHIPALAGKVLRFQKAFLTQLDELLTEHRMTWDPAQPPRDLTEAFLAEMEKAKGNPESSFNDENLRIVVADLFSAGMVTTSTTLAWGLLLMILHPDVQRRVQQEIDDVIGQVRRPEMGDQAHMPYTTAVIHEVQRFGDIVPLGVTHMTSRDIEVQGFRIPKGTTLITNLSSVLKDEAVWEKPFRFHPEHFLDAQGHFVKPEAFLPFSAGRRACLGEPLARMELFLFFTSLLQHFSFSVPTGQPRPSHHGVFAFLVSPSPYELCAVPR

[5] = Drug metabolism in human hepatocytes assessed as oxidation; assay type: ADME, cell-based, Hepatocyte
[6] = Inhibition of human p-gp transfected in MDCK cells assessed as decrease in digoxin transport; assay type: cell-based
Cytochrome P450 2C9 [7] = biological target: T2, Cytochrome P450 2C9 (Homo sapiens, UniProt P11712); assay: Time-dependent inhibition of CYP2C9 (unknown origin); assay type: ADME
T2 sequence (P11712 whole entry): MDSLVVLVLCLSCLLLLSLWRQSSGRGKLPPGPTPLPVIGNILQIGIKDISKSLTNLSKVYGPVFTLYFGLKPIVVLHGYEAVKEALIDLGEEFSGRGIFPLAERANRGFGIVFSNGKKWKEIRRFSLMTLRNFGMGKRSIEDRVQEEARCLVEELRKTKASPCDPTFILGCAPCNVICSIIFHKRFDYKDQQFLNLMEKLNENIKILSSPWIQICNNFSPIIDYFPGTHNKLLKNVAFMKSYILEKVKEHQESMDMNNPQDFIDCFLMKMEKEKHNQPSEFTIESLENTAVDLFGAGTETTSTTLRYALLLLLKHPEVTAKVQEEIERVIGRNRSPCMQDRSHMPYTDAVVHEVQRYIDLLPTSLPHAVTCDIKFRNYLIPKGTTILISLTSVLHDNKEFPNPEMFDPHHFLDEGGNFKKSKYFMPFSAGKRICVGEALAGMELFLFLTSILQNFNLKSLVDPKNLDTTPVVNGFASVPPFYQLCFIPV

Rattus norvegicus [8] = assay: Volume of distribution at steady state in Wistar-Han rat assessed as (R)-3-(5-fluoro-1H-indol-3-yl)pyrrolidine-2,5-dione at 1 mg/kg, iv by LC-MS/MS method; assay type: ADME, organism-based; settings: in vivo
Hepatocyte [9] = assay: Induction of CYP2B6 mRNA expression in human hepatocytes at <100 uM; assay type: ADME, cell-based
Canis familiaris [10] = assay: Half life in beagle dog assessed as (R)-3-(5-fluoro-1H-indol-3-yl)pyrrolidine-2,5-dione at 1 mg/kg, iv by LC-MS/MS method; assay type: ADME, organism-based, Canis lupus familiaris; settings: in vivo
[11] = Ratio of unbound drug level in brain to plasma in po dosed rat assessed as (R)-3-(5-fluoro-1H-indol-3-yl)pyrrolidine-2,5-dione; assay type: ADME, organism-based
Summary of the method: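 Racemate dosed orally to rats; active enantiomer measured in brain, CSF and plasma; total brain/plasma ratio and unbound brain/unbound plasma ratio calculated.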

Canis familiaris [12] = assay: Half life in beagle dog assessed as (R)-3-(5-fluoro-1H-indol-3-yl)pyrrolidine-2,5-dione at 3 mg/kg, po; assay type: ADME, organism-based, Canis lupus familiaris; settings: in vivo
Canis familiaris [13] = assay: AUC (infinity) in beagle dog assessed as (R)-3-(5-fluoro-1H-indol-3-yl)pyrrolidine-2,5-dione at 3 mg/kg, po; assay type: ADME, organism-based, Canis lupus familiaris; parameters: dose 3 mg/kg, route oral, time infinity; settings: in vivo
Cytochrome P450 2C9 [14] = biological target: T2, Cytochrome P450 2C9; assay: Inhibition of CYP2C9 (unknown origin); assay type: ADME
Cytochrome P450 2D6 [15] = biological target: T1, Cytochrome P450 2D6; assay: Inhibition of CYP2D6 (unknown origin); assay type: ADME
MC-38 = assay: Antitumor activity against mouse MC38 tumor model administered as monotherapy; assay type: functional
Cytochrome P450 2C19 = Cytochrome P450 2C19 (Homo sapiens, UniProt P33261); assay: Time/NADPH-dependent inhibition of CYP2C19 (unknown origin); assay type: ADME
Cytochrome P450 2C19, sequence (P33261 whole entry): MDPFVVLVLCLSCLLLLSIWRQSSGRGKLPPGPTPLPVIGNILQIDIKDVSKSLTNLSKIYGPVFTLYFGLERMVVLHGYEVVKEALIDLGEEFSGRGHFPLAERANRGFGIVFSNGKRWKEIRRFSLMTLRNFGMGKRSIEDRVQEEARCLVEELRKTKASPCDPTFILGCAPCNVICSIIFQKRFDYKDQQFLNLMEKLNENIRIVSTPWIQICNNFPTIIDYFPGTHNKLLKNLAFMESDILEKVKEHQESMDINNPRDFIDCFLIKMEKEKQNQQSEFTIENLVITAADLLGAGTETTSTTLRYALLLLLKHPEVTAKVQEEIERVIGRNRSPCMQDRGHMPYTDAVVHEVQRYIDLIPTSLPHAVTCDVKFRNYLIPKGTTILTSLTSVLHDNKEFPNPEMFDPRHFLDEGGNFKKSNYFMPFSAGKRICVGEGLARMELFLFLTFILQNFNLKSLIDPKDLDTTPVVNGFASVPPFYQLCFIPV

B16-F10 = assay: Antitumor activity against mouse B16/F10 tumor model administered as monotherapy; assay type: functional
Canis familiaris [16] = assay: Volume of distribution at steady state in beagle dog assessed as (R)-3-(5-fluoro-1H-indol-3-yl)pyrrolidine-2,5-dione at 1 mg/kg, iv by LC-MS/MS method; assay type: ADME, organism-based, Canis lupus familiaris; settings: in vivo
Mus musculus [17] = assay: AUC (infinity) in CD-1 mouse assessed as (R)-3-(5-fluoro-1H-indol-3-yl)pyrrolidine-2,5-dione at 1 mg/kg, iv by LC-MS/MS method; assay type: ADME, organism-based; parameters: dose 1 mg/kg, route intravenous, time infinity; settings: in vivo; summary of the method: as §1
[18] = biological target: Voltage-gated inwardly rectifying potassium channel KCNH2 (Homo sapiens, UniProt Q12809); assay: Inhibition of human ERG up to 300 uM relative to control
Voltage-gated inwardly rectifying potassium channel KCNH2, sequence (Q12809 whole entry): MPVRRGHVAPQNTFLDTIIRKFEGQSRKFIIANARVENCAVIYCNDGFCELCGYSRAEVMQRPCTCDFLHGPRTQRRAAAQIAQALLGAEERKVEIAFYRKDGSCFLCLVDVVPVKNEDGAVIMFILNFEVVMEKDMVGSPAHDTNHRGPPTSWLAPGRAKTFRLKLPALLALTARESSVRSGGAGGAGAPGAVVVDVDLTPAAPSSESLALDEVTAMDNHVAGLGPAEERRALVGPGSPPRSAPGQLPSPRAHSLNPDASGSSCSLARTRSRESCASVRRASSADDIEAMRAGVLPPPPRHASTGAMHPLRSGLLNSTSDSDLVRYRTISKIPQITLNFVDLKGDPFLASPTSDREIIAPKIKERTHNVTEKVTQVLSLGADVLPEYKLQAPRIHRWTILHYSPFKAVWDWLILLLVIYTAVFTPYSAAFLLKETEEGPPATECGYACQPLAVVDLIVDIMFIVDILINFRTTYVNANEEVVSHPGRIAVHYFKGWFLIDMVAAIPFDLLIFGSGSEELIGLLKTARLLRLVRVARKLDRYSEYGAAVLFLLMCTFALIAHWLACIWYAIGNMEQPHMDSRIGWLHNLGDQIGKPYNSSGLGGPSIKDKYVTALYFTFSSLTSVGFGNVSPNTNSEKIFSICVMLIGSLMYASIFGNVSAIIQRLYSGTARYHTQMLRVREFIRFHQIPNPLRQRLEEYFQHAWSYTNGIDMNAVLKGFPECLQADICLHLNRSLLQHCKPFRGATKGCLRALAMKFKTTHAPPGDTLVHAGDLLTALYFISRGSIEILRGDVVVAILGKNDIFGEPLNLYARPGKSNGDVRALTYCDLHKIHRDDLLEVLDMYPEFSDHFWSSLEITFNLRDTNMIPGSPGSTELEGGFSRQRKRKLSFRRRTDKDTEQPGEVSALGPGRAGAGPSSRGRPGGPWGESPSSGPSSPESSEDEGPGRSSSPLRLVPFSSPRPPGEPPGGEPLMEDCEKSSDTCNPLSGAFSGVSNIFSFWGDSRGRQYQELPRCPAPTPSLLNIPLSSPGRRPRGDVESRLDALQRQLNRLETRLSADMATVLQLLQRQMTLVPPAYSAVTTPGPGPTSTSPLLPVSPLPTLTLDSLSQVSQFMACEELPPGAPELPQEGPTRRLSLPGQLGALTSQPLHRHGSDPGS

Rattus norvegicus [19] = assay: Half life in Wistar-Han rat assessed as (R)-3-(5-fluoro-1H-indol-3-yl)pyrrolidine-2,5-dione at 1 mg/kg, iv by LC-MS/MS method; assay type: ADME, organism-based; settings: in vivo; summary of the method: as §1
[20] = Drug metabolism in human hepatocytes assessed as hydrolysis; assay type: ADME, cell-based, Hepatocyte
Mus musculus [21] = assay: AUC (infinity) in CD-1 mouse assessed as (R)-3-(5-fluoro-1H-indol-3-yl)pyrrolidine-2,5-dione at 3 mg/kg, po; assay type: ADME, organism-based; parameters: dose 3 mg/kg, route oral, time infinity; settings: in vivo
Canis familiaris [22] = assay: Tmax in beagle dog assessed as (R)-3-(5-fluoro-1H-indol-3-yl)pyrrolidine-2,5-dione at 3 mg/kg, po; assay type: ADME, organism-based, Canis lupus familiaris; settings: in vivo
4T1 = assay: Antitumor activity against mouse 4T1 tumor model administered as monotherapy; assay type: functional
[23] = biological target: Broad substrate specificity ATP-binding cassette transporter ABCG2 (Homo sapiens, UniProt Q9UNQ0); assay: Inhibition of BCRP (unknown origin) transfected in MDCK cells assessed as decrease in pitavastatin transport; assay type: cell-based
Broad substrate specificity ATP-binding cassette transporter ABCG2, sequence (Q9UNQ0 whole entry): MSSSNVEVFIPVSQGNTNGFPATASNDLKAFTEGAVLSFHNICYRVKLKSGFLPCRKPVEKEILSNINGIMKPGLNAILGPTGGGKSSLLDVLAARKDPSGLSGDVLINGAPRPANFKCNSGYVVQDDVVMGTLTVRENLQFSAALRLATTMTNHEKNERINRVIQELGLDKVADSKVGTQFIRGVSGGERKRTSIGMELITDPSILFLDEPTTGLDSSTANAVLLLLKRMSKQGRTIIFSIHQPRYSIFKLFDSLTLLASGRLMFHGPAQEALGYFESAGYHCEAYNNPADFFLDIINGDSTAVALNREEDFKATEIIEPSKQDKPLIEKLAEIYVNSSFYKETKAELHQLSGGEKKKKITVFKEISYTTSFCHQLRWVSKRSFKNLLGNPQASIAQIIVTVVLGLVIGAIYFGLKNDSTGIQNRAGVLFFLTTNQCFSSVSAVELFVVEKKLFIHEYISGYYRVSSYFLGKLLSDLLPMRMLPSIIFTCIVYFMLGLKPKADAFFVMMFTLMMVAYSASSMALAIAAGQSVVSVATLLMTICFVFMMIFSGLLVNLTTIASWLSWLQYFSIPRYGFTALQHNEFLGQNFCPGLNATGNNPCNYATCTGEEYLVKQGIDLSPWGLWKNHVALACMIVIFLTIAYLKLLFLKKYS

Rattus norvegicus [24] = assay: Tmax in Wistar-Han rat assessed as (R)-3-(5-fluoro-1H-indol-3-yl)pyrrolidine-2,5-dione at 3 mg/kg, po; assay type: ADME, organism-based; settings: in vivo
Rattus norvegicus [25] = assay: AUC (infinity) in Wistar-Han rat assessed as (R)-3-(5-fluoro-1H-indol-3-yl)pyrrolidine-2,5-dione at 3 mg/kg, po; assay type: ADME, organism-based; parameters: dose 3 mg/kg, route oral, time infinity; settings: in vivo
Cytochrome P450 1A2 = biological target: T3, Cytochrome P450 1A2 (Homo sapiens, UniProt P05177); assay: Time-dependent inhibition of CYP1A2 (unknown origin); assay type: ADME
T3 sequence (P05177 whole entry): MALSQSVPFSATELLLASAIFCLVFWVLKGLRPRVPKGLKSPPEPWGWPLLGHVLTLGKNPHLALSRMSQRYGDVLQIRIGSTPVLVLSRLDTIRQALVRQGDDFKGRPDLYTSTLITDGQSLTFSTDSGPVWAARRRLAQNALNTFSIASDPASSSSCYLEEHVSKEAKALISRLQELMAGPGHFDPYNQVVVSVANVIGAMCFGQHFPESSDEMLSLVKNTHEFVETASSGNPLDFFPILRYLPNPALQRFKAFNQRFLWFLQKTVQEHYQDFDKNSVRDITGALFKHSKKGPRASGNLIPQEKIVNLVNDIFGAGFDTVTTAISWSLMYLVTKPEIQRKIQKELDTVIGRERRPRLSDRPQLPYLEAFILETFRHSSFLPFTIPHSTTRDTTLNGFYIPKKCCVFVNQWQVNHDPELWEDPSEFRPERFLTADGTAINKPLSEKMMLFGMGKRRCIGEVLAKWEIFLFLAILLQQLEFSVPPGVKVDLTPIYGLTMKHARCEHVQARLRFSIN

[26] = biological target: Indoleamine 2,3-dioxygenase 2 (Homo sapiens) (UniProt Q6ZQW0); assay: Inhibition of human recombinant IDO-2 up to 200 uM using tryptophan as substrate after 22 mins by LC-MS/MS method
Indoleamine 2,3-dioxygenase 2 (Homo sapiens), sequence (Q6ZQW0 whole entry): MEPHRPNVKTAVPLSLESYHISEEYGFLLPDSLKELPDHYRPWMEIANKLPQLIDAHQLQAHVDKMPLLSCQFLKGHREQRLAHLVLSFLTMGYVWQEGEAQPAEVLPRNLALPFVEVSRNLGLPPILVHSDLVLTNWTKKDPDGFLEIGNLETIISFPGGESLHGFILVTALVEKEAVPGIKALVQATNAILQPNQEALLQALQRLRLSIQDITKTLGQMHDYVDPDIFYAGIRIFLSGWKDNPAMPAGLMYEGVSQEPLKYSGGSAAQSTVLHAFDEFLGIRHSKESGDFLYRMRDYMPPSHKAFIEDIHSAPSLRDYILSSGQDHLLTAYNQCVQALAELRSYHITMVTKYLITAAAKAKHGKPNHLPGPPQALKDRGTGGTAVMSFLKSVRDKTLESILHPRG
Summary of the method: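 Human IDO2 at 250 nM with inhibitor in duplicate, room temperature, in Mg/Ca-free PBS with 20 mM ascorbate, 10 μM methylene blue, 800 nM catalase, 15 μM tryptophan; HCl stop after 22 min; kynurenine quantified by RapidFire SPE-MS/MS; two replicates, geometric means.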

Hepatocyte [27] = assay: Induction of CYP3A4 mRNA expression in human hepatocytes at <100 uM; assay type: ADME, cell-based
CT26 = assay: Antitumor activity against mouse CT26 tumor model administered as […] co-treated with anti-PDL1 mAb; assay type: functional

O=C1CC(c2c[nH]c3ccc(F)cc23)C(=O)N1 (stereo not drawn) [PF-06840003]
Drug excretion [1]: < 1 %ID | t1/2 (Mus musculus [2]): 2.48 h | AUC (Rattus norvegicus [3]): 2520 ng·h/mL | TDI (Cytochrome P450 2D6 [4]): Not Active | Drug metabolism [5]: Metabolite_Detected | IC50 [6]: > 300 µM | TDI (Cytochrome P450 2C9 [7]): Not Active | Vdss (Rattus norvegicus [8]): 0.639 L/kg | Activity (Hepatocyte [9]): Not Active | t1/2 (Canis familiaris [10]): 0.802 h | K(p,uu,brain) [11]: 0.2 | t1/2 (Canis familiaris [12]): 0.84 h | AUC (Canis familiaris [13]): 237 ng·h/mL | IC50 (Cytochrome P450 2C9 [14]): > 100 µM | IC50 (Cytochrome P450 2D6 [15]): > 100 µM | Activity (MC-38): Active | inhibition (INH) (Cytochrome P450 2C19): Not Active | Activity (B16-F10): Active | Vdss (Canis familiaris [16]): 0.957 L/kg | AUC (Mus musculus [17]): 1160 ng·h/mL | inhibition (INH) [18]: < 50% | t1/2 (Rattus norvegicus [19]): 2.22 h | Drug metabolism [20]: Metabolite_Detected | AUC (Mus musculus [21]): 2170 ng·h/mL | Tmax (Canis familiaris [22]): 0.25 h | Activity (4T1): Active | IC50 [23]: 65.4 µM | Tmax (Rattus norvegicus [24]): 1.3 h | AUC (Rattus norvegicus [25]): 6940 ng·h/mL | TDI (Cytochrome P450 1A2): Not Active | inhibition [26]: inactive | Activity (Hepatocyte [27]): Not Active | Activity (CT26): Active
